The target in experiment [1] is T1, Activin receptor type-1B (Homo sapiens) (UniProt P36896).
T1 sequence (whole entry): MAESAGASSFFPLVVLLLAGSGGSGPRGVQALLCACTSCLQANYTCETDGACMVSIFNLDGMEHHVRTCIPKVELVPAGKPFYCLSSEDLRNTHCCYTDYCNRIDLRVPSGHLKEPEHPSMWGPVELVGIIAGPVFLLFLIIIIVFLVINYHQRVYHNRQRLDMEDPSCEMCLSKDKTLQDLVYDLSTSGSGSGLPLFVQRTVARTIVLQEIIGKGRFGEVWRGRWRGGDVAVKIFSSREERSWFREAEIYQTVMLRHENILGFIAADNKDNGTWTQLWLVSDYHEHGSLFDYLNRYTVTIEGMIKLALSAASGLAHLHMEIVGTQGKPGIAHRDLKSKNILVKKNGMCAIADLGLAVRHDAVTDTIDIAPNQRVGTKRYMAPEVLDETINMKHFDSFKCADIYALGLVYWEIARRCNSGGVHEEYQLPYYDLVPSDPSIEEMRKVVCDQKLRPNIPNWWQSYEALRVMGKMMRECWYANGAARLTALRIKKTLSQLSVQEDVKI
To be noted: 2.5 uM.

Experiment [2] addresses T2, Activin receptor type-1C (Homo sapiens) (UniProt Q8NER5).
T2 sequence (whole entry): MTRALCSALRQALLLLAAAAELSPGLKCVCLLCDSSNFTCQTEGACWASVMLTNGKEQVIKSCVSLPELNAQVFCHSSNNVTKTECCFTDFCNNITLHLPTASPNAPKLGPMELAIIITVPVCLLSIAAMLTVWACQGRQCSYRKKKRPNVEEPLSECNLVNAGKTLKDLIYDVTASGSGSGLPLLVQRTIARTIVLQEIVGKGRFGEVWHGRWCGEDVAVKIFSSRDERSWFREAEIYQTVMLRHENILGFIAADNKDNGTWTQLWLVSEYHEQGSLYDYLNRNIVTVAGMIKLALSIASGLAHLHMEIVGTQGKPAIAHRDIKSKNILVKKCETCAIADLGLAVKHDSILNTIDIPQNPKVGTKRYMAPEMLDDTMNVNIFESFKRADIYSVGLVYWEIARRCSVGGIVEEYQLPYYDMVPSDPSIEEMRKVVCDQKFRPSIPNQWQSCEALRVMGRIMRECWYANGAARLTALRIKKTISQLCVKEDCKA
To be noted: 2.5 uM.

In experiment [3] the target is TGF-beta receptor type-2 (Homo sapiens, UniProt P37173). Put plainly: Inhibition of TGBR2 signaling in human HEK293T cells assessed as inhibition of SMAD activation after 2 to 22 hrs by dual Luciferase Assay. The class given is cell-based, HEK-293T.
Chain of TGF-beta receptor type-2 (P37173 whole entry): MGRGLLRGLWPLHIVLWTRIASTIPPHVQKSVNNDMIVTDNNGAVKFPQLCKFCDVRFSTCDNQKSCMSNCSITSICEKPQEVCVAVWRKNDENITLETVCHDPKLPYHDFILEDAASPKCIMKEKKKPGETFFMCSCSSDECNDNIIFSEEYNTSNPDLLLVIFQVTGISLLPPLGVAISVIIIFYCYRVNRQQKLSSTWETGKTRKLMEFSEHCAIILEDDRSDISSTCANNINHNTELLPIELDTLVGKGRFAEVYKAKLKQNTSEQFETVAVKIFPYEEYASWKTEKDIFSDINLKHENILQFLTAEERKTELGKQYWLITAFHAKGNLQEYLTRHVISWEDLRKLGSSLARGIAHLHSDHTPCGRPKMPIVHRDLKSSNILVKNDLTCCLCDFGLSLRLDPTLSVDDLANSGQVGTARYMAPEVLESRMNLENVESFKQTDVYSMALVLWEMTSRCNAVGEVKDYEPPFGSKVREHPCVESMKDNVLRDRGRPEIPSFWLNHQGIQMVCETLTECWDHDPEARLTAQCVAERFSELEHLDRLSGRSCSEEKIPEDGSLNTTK
In experiment [4] the test system is HEK-293T. Put plainly: Inhibition of Activin receptor signaling in activin A-stimulated human HEK293T cells assessed as inhibition of SMAD activation at 2.5 uM after 2 to 22 hrs by dual Luciferase Assay. The class given is cell-based. In a few lines:
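HEK-293T cells bulk co-transfected with an SBE-4–firefly luciferase reporter and a TK-driven Renilla plasmid for normalization, in DMEM with 2% FBS. After 12–14 h, cells were replated at 25,000/well in DMEM with 1% FBS and rested 2 h. Compound was then added with Activin A (10 ng/mL) for 20–22 h. Dual luciferase read-out was compared with DMSO, run in triplicate, with ≥2 independent experiments.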

The test system of experiment [5] is CGR8. The experiment in a line: Promotion of cardiogenesis in mouse CGR8 cells carrying Myh6-GFP compound treated at 1 to 5 uM on days 3 to 5 measured on day 10 post differentiation by GFP reporter assay. Format: functional, cell-based. Put shortly:
(§1)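 Differentiation used CGR8 mESCs carrying a Myh6 (α-MHC)-GFP reporter, seeded in LIF-free high-glucose DMEM with 10% FBS. Compound was given on days 3–5 of differentiation. α-MHC-GFP fluorescence was quantified by high-content imaging on day 10, and data were normalized.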

The subject of experiment [6] is J1 (Mus musculus). Put plainly: Inhibition of mesoderm formation in mouse J1 cells carrying brachyury/T-GFP compound treated on day 1 measured on day 4 of differentiation by flow cytometry.
Experiment [7] can be described thus: Inhibition of calcium transients in mouse HL-1 cells after 10 mins using Fluo-4 by fluorescene assay. The class given is functional. Put shortly: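 HL-1 murine atrial cells plated at 25,000/well on gelatin (0.02%)/fibronectin (5 μg/mL) in Claycomb medium with 10% FBS and 0.1 mM norepinephrine. Loaded with Hoechst 33342 and Fluo-4 for 30 min at 37 °C, then 30 min at room temperature. Washed with Tyrode's (pH 7.4); compound in Tyrode's 10 min at room temperature. 10 s videos at 33 frames/s; kinetic parameters from image analysis.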

In experiment [8] the test system is CGR8. Put plainly: Promotion of cardiogenesis in mouse CGR8 cells carrying Myh6-GFP compound treated at 2.5 uM on days 3 to 5 measured on day 10 post differentiation by GFP reporter assay. The class given is functional, cell-based. Put shortly:
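CGR8 mESCs carrying a Myh6 (α-MHC)-GFP reporter seeded in LIF-free high-glucose DMEM with 10% FBS to differentiate. Compound given on days 3–5; α-MHC-GFP fluorescence quantified by high-content imaging on day 10. Data normalized at lower concentrations.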
On the technique in general: In a reporter assay the amount or activity of a reporter protein is the signal.

Experiment [9] relates to CGR8. The experiment in a line: Promotion of cardiogenesis in mouse CGR8 cells carrying Myh6-GFP compound treated at 5 uM on days 3 to 5 measured on day 10 post differentiation by GFP reporter assay. Format: functional, cell-based. Put shortly: as §1
Experiment [10] relates to CGR8. Put plainly: Inhibition of cardiogenesis in mouse CGR8 cells carrying Myh6-GFP compound treated at high concentration on days 3 to 5 measured on day 10 post differentiation by GFP reporter assay. Format: functional, cell-based. Put shortly:
as §1

Structures are written as SMILES. Calls of active or inactive are those of the source. The calls are words filed in the database; no cut-off is given here.

This note sets out measurements from ChEMBL document CHEMBL2177004, “Synthesis and SAR of b-annulated 1,4-dihydropyridines define cardiomyogenic compounds as novel inhibitors of TGFβ signaling” (J Med Chem, 2012).

As a reminder, the inhibition is the drop in the measured response relative to a control, in per cent. Regarding `NC(=O)c1ccc(-c2nc(-c3ccccn3)c(-c3ccc4c(c3)OCO4)[nH]2)cc1`, the inhibition in experiment [1] and in experiment [2] was 99% in each case.

Broadly, the IC50 is the midpoint of a concentration-inhibition curve. As for `CCOC(=O)C1=C(C)NC2=C(C(=O)CC(C)(C)C2)C1c1ccc(-c2ccccc2)cc1` (racemic) [listing 1 of 2 here], in experiment [3], the 50% inhibitory concentration (IC50) was found to be 850 nM.

Regarding `COC(=O)C1=C(C)NC2=C(C(=O)CC(C)(C)C2)C1c1cccc(-c2ccc3[nH]ccc3c2)c1` (racemic), the inhibition in [4] was 24%.

In the case of `CCOC(=O)C1=C(C)NC2=C(C(=O)CC(C)(C)C2)C1c1ccc(-c2ccccc2)cc1` (racemic) [listing 2 of 2 here], the inhibition in [4] came to 51%.

In the case of `COC(=O)C1=C(C)NC2=C(C(=O)CC(C)(C)C2)C1c1cccc(-c2ccc3[nH]ccc3c2)c1` (single isomer, unassigned; (-)), in experiment [4], the inhibition came out at 68%.

As for `CCOC(=O)C1=C(C)NC2=C(C(=O)CC(C)(C)C2)C1c1ccc(-c2ccccc2)cc1` (stereo in doubt; (-)1) [listing 1 of 2 here], the inhibition in [4] was determined as 41%. Further, the outcome in experiment [5] was Active. Moreover, the inhibition result in experiment [6] is “Active”.

Consider `CCCC1CC(=O)C2=C(C1)NC(C)=C(C(=O)OC)C2c1ccc(-c2ccccc2)cc1` (single isomer, unassigned; (+)) [listing 1 of 2 here], for which the “inhibition (INH)” value in experiment [7] was 58%.

In the case of `COC(=O)C1=C(C)NC2=C(C(=O)CC(C)(C)C2)C1c1cccc(-c2ccc3[nH]ccc3c2)c1` (single isomer, unassigned; (+)), the inhibition in experiment [4] is 55%. For the same compound, the inhibition entry in experiment [6] was “Active”.

Regarding `CCCC1CC(=O)C2=C(C1)NC(C)=C(C(=O)OC)C2c1ccc(-c2ccccc2)cc1` (single isomer, unassigned; (-)) [listing 1 of 2 here], in [7], the “inhibition (INH)” value worked out at 85%.

For `CCCC1CC(=O)C2=C(C1)NC(C)=C(C(=O)OC)C2c1ccc(-c2ccccc2)cc1` (single isomer, unassigned; (-)) [listing 2 of 2 here], the inhibition entry in [6] was “Active”. The result in experiment [8] was inactive.

Turning to `CCOC(=O)C1=C(C)NC2=C(C(=O)CC(C)(C)C2)C1c1ccc(-c2ccccc2)cc1` (stereo in doubt; (+)1) [listing 1 of 2 here], the IC50 in [3] was found to be 460 nM. Moreover, in experiment [7], the “inhibition (INH)” value came to 44%.

As to `CCOC(=O)C1=C(C)NC2=C(C(=O)CC(C)(C)C2)C1c1ccc(-c2ccccc2)cc1` (stereo in doubt; (-)1) [listing 2 of 2 here], in experiment [3], the IC50 turned out to be 6900 nM. Further, the “inhibition (INH)” value in experiment [7] stood at 87%.

With `CCCC1CC(=O)C2=C(C1)NC(C)=C(C(=O)OC)C2c1ccc(-c2ccccc2)cc1` (single isomer, unassigned; (+)) [listing 2 of 2 here], the inhibition entry in experiment [6] is “Active”. For the same compound, in [8], the result was Active.

On to `COC(=O)C1=C(C)NC(C)=C(C(=O)OC)C1c1ccccc1[N+](=O)[O-]` [NIFEDIPINE], for which the “inhibition (INH)” value in [7] worked out at 66%.

Consider `CCOC(=O)C1=C(C)NC2=C(C(=O)CC(C)(C)C2)C1c1ccc(-c2ccccc2)cc1` (stereo in doubt; (+)1) [listing 2 of 2 here], for which the inhibition is 49% in experiment [4] and “Dose-dependent effect” in experiment [10]. Moreover, the result in experiment [5] and in experiment [9] was Active. In addition, the inhibition result in [6] is “Active”.
